One may read the inhibition in vivo as the percentage by which the read-out fell short of the control.

Holding throughout (format): functional
For assay [1], the system named is Tobacco mosaic virus. As to the kind of experiment: In vivo antiviral activity against Tobacco mosaic virus (TMV) infected left side of tobacco leaves assessed as curative effect by decreasing local lesion number at 500 mg/l treated after viral inoculation measured at 3-4 days after viral challenge. Put shortly:
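Curative mode: N. tabacum leaves of the same age; compound solution smeared on left half, solvent on right half as control. Local lesions counted 3-4 days after inoculation; three repeats per compound. Inhibition rate derived from average lesion numbers of treated versus untreated control halves. TMV purified from infected leaves (PEG precipitation, 4 °C).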

Assay [2] deals with Tobacco mosaic virus. Briefly: In vivo antiviral activity against Tobacco mosaic virus (TMV) infected left side of tobacco leaves assessed as protective effect by decreasing local lesion number at 500 mg/l treated 12 hr before viral inoculation measured at 3-4 days after viral challenge. A digest of the protocol: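 Protective mode: compound solution smeared on the left half of same-age N. tabacum leaves, solvent on the right half as control. After 12 h, the leaves were dusted with silicon carbide and brush-inoculated with TMV at 6 × 10^-3 mg/mL. Local lesions counted 3-4 days after inoculation.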

In assay [3] the test system is Tobacco mosaic virus. As to the kind of experiment: In vivo antiviral activity against Tobacco mosaic virus (TMV) infected left side of tobacco leaves assessed as inactivation effect by decreasing local lesion number at 500 mg/l co-incubated with virus for 30 min before inoculation onto leaves measured at 3-4 days after viral challenge. Put shortly:
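TMV, purified from infected N. tabacum leaves by grinding in phosphate buffer and PEG precipitation at 4 °C, was mixed with an equal volume of compound solution for 30 min. The mixture was inoculated on the left half of the leaf and a solvent-virus mixture on the right half as control. Local lesions recorded 3-4 days later.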

Regarding `CCOC(=O)/C(C#N)=C(\NC(c1ccccc1)P(=O)(OCCOC)OCCOC)SC` (configuration not stated), the inhibition in vivo at 500 µg/mL is 32.1% in the assay with Tobacco mosaic virus [1], 21% in the assay on Tobacco mosaic virus [2] and 28.3% in the assay on Tobacco mosaic virus [3].

In the case of `COCCOC(=O)/C(C#N)=C(\NC(c1ccccc1)P(=O)(OCCOC)OCCOC)SC` (configuration not stated), the inhibition in vivo at 500 µg/mL worked out at 43.1% in the assay on Tobacco mosaic virus [1], 40% in the assay on Tobacco mosaic virus [2] and 41.9% in the assay with Tobacco mosaic virus [3].

For the compound `CCOCCOC(=O)/C(C#N)=C(\NC(c1ccccc1)P(=O)(OCCOC)OCCOC)SC` (configuration not stated), the inhibition in vivo at 500 µg/mL in the assay on Tobacco mosaic virus [1] was found to be 23.7%; in the assay on Tobacco mosaic virus [2], 0%; in the assay with Tobacco mosaic virus [3], 12.2%.

As for `COCCOP(=O)(OCCOC)C(N/C(SC)=C(/C#N)C(=O)OCCOc1ccccc1)c1ccccc1` (configuration not stated), the inhibition in vivo at 500 µg/mL in the assay with Tobacco mosaic virus [1] came out at 31%; in the assay on Tobacco mosaic virus [2] it was 14.4%; in the assay on Tobacco mosaic virus [3] it was 21%.

As for `COCCOP(=O)(OCCOC)C(N/C(SC)=C(/C#N)C(N)=O)c1ccccc1` (configuration not stated), the inhibition in vivo at 500 µg/mL was found to be 43.2% with Tobacco mosaic virus [1], 50% in the assay on Tobacco mosaic virus [2] and 66.7% with Tobacco mosaic virus [3].

Consider `COCCOP(=O)(OCCOC)C(N/C(SC)=C(/C#N)C(=O)NCc1ccccc1)c1ccccc1` (configuration not stated), for which the values for the inhibition in vivo at 500 µg/mL with Tobacco mosaic virus [1], with Tobacco mosaic virus [2] and with Tobacco mosaic virus [3] were 29.6%, 39.7% and 32.1%, respectively.

As for `COCCOP(=O)(OCCOC)C(N/C(SC)=C(/C#N)C(=O)OC)c1ccccc1F` (configuration not stated), the inhibition in vivo at 500 µg/mL amounted to 34.5% with Tobacco mosaic virus [1], 22% in the assay on Tobacco mosaic virus [2] and 41% in the assay with Tobacco mosaic virus [3].

Regarding `CCOC(=O)/C(C#N)=C(\NC(c1ccccc1F)P(=O)(OCCOC)OCCOC)SC` (configuration not stated), the inhibition in vivo at 500 µg/mL in the assay on Tobacco mosaic virus [1] was found to be 21.7%; in the assay with Tobacco mosaic virus [2] it was 0%; in the assay with Tobacco mosaic virus [3] it was 0%.

`COCCOC(=O)/C(C#N)=C(\NC(c1ccccc1F)P(=O)(OCCOC)OCCOC)SC` (configuration not stated): the inhibition in vivo at 500 µg/mL in the assay with Tobacco mosaic virus [1] is 9.9%; with Tobacco mosaic virus [2], 0%; in the assay on Tobacco mosaic virus [3], 0%.

Take `CCOCCOC(=O)/C(C#N)=C(\NC(c1ccccc1F)P(=O)(OCCOC)OCCOC)SC` (configuration not stated): the inhibition in vivo at 500 µg/mL with Tobacco mosaic virus [1] worked out at 31.4%; in the assay on Tobacco mosaic virus [2] it was 21.9%; with Tobacco mosaic virus [3], 33.3%.

Turning to `COCCOP(=O)(OCCOC)C(N/C(SC)=C(/C#N)C(=O)OCCOc1ccccc1)c1ccccc1F` (configuration not stated), the inhibition in vivo at 500 µg/mL in the assay on Tobacco mosaic virus [1] stood at 41.8%; in the assay on Tobacco mosaic virus [2] it was 29%; in the assay with Tobacco mosaic virus [3], 44%.

As for `COCCOP(=O)(OCCOC)C(N/C(SC)=C(/C#N)C(N)=O)c1ccccc1F` (configuration not stated), the inhibition in vivo at 500 µg/mL was found to be 22% in the assay with Tobacco mosaic virus [1], 30% with Tobacco mosaic virus [2] and 44.8% in the assay with Tobacco mosaic virus [3].

As to `COCCOP(=O)(OCCOC)C(N/C(SC)=C(/C#N)C(=O)NCc1ccccc1)c1ccccc1F` (configuration not stated), the values for the inhibition in vivo at 500 µg/mL in the assay on Tobacco mosaic virus [1], in the assay on Tobacco mosaic virus [2] and in the assay with Tobacco mosaic virus [3] were 28.6%, 39.9% and 40.8%, respectively.

`CCOCCOP(=O)(OCCOCC)C(N/C(SC)=C(/C#N)C(=O)OC)c1ccccc1` (configuration not stated): the inhibition in vivo at 500 µg/mL in the assay with Tobacco mosaic virus [1] was found to be 4.3%; with Tobacco mosaic virus [2], 0%; in the assay on Tobacco mosaic virus [3], 0%.

As to `CCOCCOP(=O)(OCCOCC)C(N/C(SC)=C(/C#N)C(=O)OCC)c1ccccc1` (configuration not stated), the inhibition in vivo at 500 µg/mL worked out at 51.1% with Tobacco mosaic virus [1], 45.9% in the assay with Tobacco mosaic virus [2] and 35.4% in the assay with Tobacco mosaic virus [3].

For `CCOCCOP(=O)(OCCOCC)C(N/C(SC)=C(/C#N)C(=O)OCCOC)c1ccccc1` (configuration not stated), the inhibition in vivo at 500 µg/mL in the assay with Tobacco mosaic virus [1] was found to be 58.8%; with Tobacco mosaic virus [2] it was 60.2%; in the assay on Tobacco mosaic virus [3], 78.9%.

In the case of `CCOCCOC(=O)/C(C#N)=C(\NC(c1ccccc1)P(=O)(OCCOCC)OCCOCC)SC` (configuration not stated), the inhibition in vivo at 500 µg/mL in the assay on Tobacco mosaic virus [1] was 46.4%; with Tobacco mosaic virus [2] it was 40.7%; in the assay with Tobacco mosaic virus [3] it was 29.5%.

Turning to `CCOCCOP(=O)(OCCOCC)C(N/C(SC)=C(/C#N)C(=O)OCCOc1ccccc1)c1ccccc1` (configuration not stated), the inhibition in vivo at 500 µg/mL in the assay on Tobacco mosaic virus [1] was 44.1%; in the assay with Tobacco mosaic virus [2], 3.8%; in the assay on Tobacco mosaic virus [3] it was 31.9%.

For the compound `CCOCCOP(=O)(OCCOCC)C(N/C(SC)=C(/C#N)C(N)=O)c1ccccc1` (configuration not stated), the results for the inhibition in vivo at 500 µg/mL in the assay on Tobacco mosaic virus [1], in the assay on Tobacco mosaic virus [2] and with Tobacco mosaic virus [3] were 56.7%, 54.4% and 80%, respectively.

As for `CCOCCOP(=O)(OCCOCC)C(N/C(SC)=C(/C#N)C(=O)NCc1ccccc1)c1ccccc1` (configuration not stated), the values for the inhibition in vivo at 500 µg/mL in the assay on Tobacco mosaic virus [1], in the assay with Tobacco mosaic virus [2] and in the assay with Tobacco mosaic virus [3] were 47.3%, 34.5% and 40.1%, respectively.

Consider `CCOCCOP(=O)(OCCOCC)C(N/C(SC)=C(/C#N)C(=O)OC)c1ccccc1F` (configuration not stated), for which the inhibition in vivo at 500 µg/mL was 33% with Tobacco mosaic virus [1], 0% in the assay with Tobacco mosaic virus [2] and 12% in the assay with Tobacco mosaic virus [3].

On to `CCOCCOP(=O)(OCCOCC)C(N/C(SC)=C(/C#N)C(=O)OCC)c1ccccc1F` (configuration not stated), for which the inhibition in vivo at 500 µg/mL worked out at 45.6% in the assay with Tobacco mosaic virus [1], 12.9% in the assay on Tobacco mosaic virus [2] and 33.4% with Tobacco mosaic virus [3].

Take `CCOCCOP(=O)(OCCOCC)C(N/C(SC)=C(/C#N)C(=O)OCCOC)c1ccccc1F` (configuration not stated): the results for the inhibition in vivo at 500 µg/mL in the assay on Tobacco mosaic virus [1], in the assay with Tobacco mosaic virus [2] and in the assay on Tobacco mosaic virus [3] were 60%, 58.9% and 85.5%, respectively.

In the case of `CCOCCOC(=O)/C(C#N)=C(\NC(c1ccccc1F)P(=O)(OCCOCC)OCCOCC)SC` (configuration not stated), the inhibition in vivo at 500 µg/mL was 41.9% in the assay on Tobacco mosaic virus [1], 31% with Tobacco mosaic virus [2] and 40.2% in the assay on Tobacco mosaic virus [3].

Consider `CCOCCOP(=O)(OCCOCC)C(N/C(SC)=C(/C#N)C(=O)OCCOc1ccccc1)c1ccccc1F` (configuration not stated), for which the inhibition in vivo at 500 µg/mL with Tobacco mosaic virus [1] worked out at 27.7%; in the assay on Tobacco mosaic virus [2] it was 30.7%; in the assay with Tobacco mosaic virus [3], 23.7%.

In the case of `CCOCCOP(=O)(OCCOCC)C(N/C(SC)=C(/C#N)C(N)=O)c1ccccc1F` (configuration not stated), the inhibition in vivo at 500 µg/mL is 30.6% in the assay on Tobacco mosaic virus [1], 30% with Tobacco mosaic virus [2] and 33.9% in the assay with Tobacco mosaic virus [3].

Take `CCOCCOP(=O)(OCCOCC)C(N/C(SC)=C(/C#N)C(=O)NCc1ccccc1)c1ccccc1F` (configuration not stated): the figures for the inhibition in vivo at 500 µg/mL with Tobacco mosaic virus [1], in the assay with Tobacco mosaic virus [2] and with Tobacco mosaic virus [3] were 54.3%, 55.4% and 79.9%, respectively.

For the compound `COCCOP(=O)(OCCOC)C(N/C(SC)=C(/C#N)C(=O)OC)c1ccccc1` (configuration not stated), the inhibition in vivo at 500 µg/mL came out at 28.8% with Tobacco mosaic virus [1], 0% with Tobacco mosaic virus [2] and 0% with Tobacco mosaic virus [3].

As for `CNCC(=O)N[C@@H](CO)C(=O)N[C@H]1[C@H](O)[C@@H](O)[C@H](n2ccc(N)nc2=O)O[C@@H]1C(N)=O` [NINGNANMYCIN], the inhibition in vivo at 500 µg/mL in the assay with Tobacco mosaic virus [1] turned out to be 58.9%; with Tobacco mosaic virus [2], 57.7%; in the assay on Tobacco mosaic virus [3] it was 96%.

Values taken from ChEMBL document CHEMBL3046552, “Synthesis and antiviral bioactivities of 2-cyano-3-substituted-amino(phenyl) methylphosphonylacrylates (acrylamides) containing alkoxyethyl moieties” (2010).
